Measurements as given in ChEMBL document CHEMBL4028912, “Novel Aryl Substituted Pyrazoles as Small Molecule Inhibitors of Cytochrome P450 CYP121A1: Synthesis and Antimycobacterial Evaluation” (J Med Chem, 2017).
pKd: −log10 of the molar value. ≈ marks a conversion by molar mass, not a printed value. Calls of active or inactive are those of the source. The rule behind the calls is not given here.

How the values were obtained:
[1] = tested on: Mycobacterium tuberculosis; experiment: Binding affinity to Mycobacterium tuberculosis CYP121A1 expressed in Escherichia coli TG1 (DE3) assessed as Soret peak shift by UV-visible scanning spectrophotometric analysis
Method in brief: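 Purified CYP121A1 (typically 3–5 μM) titrated at 28 °C in 100 mM KPi, 200 mM KCl, pH 7.85, 0.004% Triton X-100. Ligand added stepwise from DMSO stocks until saturation. Spectra 250–800 nm were recorded. Soret shift was judged from the difference spectra, with a red shift taken as type II.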

[2] = Binding affinity to Mycobacterium tuberculosis CYP121A1 expressed in Escherichia coli TG1 (DE3) by UV-visible scanning spectrophotometric analysis
Method in brief: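 Purified CYP121A1 (typically 3–5 μM) in 100 mM KPi, 200 mM KCl, pH 7.85, 0.004% Triton X-100, at 28 °C. Ligand added stepwise from DMSO stocks until no further spectral change. ΔAmax (peak minus trough of difference spectra) was plotted against [ligand] and fitted to a hyperbolic or Hill equation. Triplicate titrations were run and Kd was averaged.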

[3] = tested on: Mycobacterium tuberculosis; experiment: Antimycobacterial activity against Mycobacterium tuberculosis H37Rv after 7 days by resazurin microtiter assay; type: functional; settings: 168 h
Method in brief: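 M. tuberculosis H37Rv grown in 7H9 with 10% OADC at 37 °C to mid-log (OD600 0.4–0.6). Inoculum adjusted to McFarland no. 1, diluted 1:20. Compounds from DMSO stocks, final 0.39–100 μg/mL; rifampicin 0.004–1 μg/mL as control. After 7 days at 37 °C, 0.01% resazurin added, read 24 h later by fluorescence (530/590 nm). MIC = lowest concentration giving 90% inhibition.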

SMILES | Activity [1] | pKd [2] | MIC90 [3]
c1ccc(-c2nn(-c3ccccc3)cc2Cn2ccnc2)cc1 | 416 to 424 nm | 5.58 | 12.5 µg/mL (≈ 41.6 µM)
OC(Cn1cncn1)(Cn1cncn1)c1ccc(F)cc1F [FLUCONAZOLE] |  |  | > 100 µg/mL
O=C(NCCn1ccnc1)c1cn(-c2ccccc2)nc1-c1ccc(F)cc1 | inactive |  | > 100 µg/mL
Clc1ccccc1C(c1ccccc1)(c1ccccc1)n1ccnc1 [CLOTRIMAZOLE] |  |  | 20 µg/mL (≈ 58 µM)
Cc1ccc(-c2nn(-c3ccccc3)cc2Cn2ccnc2)cc1 | 416 to 422 nm | 5.27 | 12.5 µg/mL (≈ 39.8 µM)
Fc1ccc(-c2nn(-c3ccccc3)cc2Cn2ccnc2)cc1 | 416 to 424 nm | 5.38 | 25 µg/mL (≈ 78.5 µM)
COc1ccc(-c2nn(-c3ccccc3)cc2Cn2ccnc2)cc1 | 416 to 421 nm | 4.94 | 25 µg/mL (≈ 75.7 µM)
COc1ccc(-c2nn(-c3ccccc3)cc2Cn2cncn2)cc1 | 416 to 420 nm | 4.02 | 25 µg/mL (≈ 75.4 µM)
c1ccc(-c2nn(-c3ccccc3)cc2Cn2cncn2)cc1 | 416 to 422 nm | 4.13 | 50 µg/mL (≈ 166 µM)
O=C(NCCn1ccnc1)c1cn(-c2ccccc2)nc1-c1ccccc1 | 416 to 418 nm | 3.40 | > 100 µg/mL
Brc1ccc(-c2nn(-c3ccccc3)cc2Cn2ccnc2)cc1 | 416 to 420 nm | 4.71 | 6.25 µg/mL (≈ 16.5 µM)
Clc1ccc(-c2nn(-c3ccccc3)cc2Cn2ccnc2)cc1 | 416 to 422 nm | 5.13 | 12.5 µg/mL (≈ 37.3 µM)
Clc1ccc(-c2nn(-c3ccccc3)cc2Cn2cncn2)cc1 | 416 to 421 nm | 4.08 | 25 µg/mL (≈ 74.4 µM)
Fc1ccc(-c2nn(-c3ccccc3)cc2Cn2cncn2)cc1 | 416 to 423 nm | 4.45 | 25 µg/mL (≈ 78.3 µM)
COc1ccc(-c2nn(-c3ccccc3)cc2C(=O)NCCn2ccnc2)cc1 | 416 to 418 nm | 3.50 | 100 µg/mL (≈ 258 µM)
N#Cc1ccc(-c2nn(-c3ccccc3)cc2Cn2ccnc2)cc1 | 416 to 418 nm | 4.34 | 100 µg/mL (≈ 307 µM)
Ic1ccc(-c2nn(-c3ccccc3)cc2Cn2ccnc2)cc1 | 416 to 422 nm | 4.87 | 6.25 µg/mL (≈ 14.7 µM)
N#Cc1ccc(-c2nn(-c3ccccc3)cc2Cn2cncn2)cc1 | inactive |  | > 100 µg/mL
Brc1ccc(-c2nn(-c3ccccc3)cc2Cn2cncn2)cc1 | 416 to 418 nm | 3.71 | 25 µg/mL (≈ 65.7 µM)
Cc1ccc(-c2nn(-c3ccccc3)cc2Cn2cncn2)cc1 | 416 to 418 nm | 3.73 | > 100 µg/mL
Cc1ccc(-c2nn(-c3ccccc3)cc2C(=O)NCCn2ccnc2)cc1 | 416 to 418 nm | 3.54 | > 100 µg/mL
Ic1ccc(-c2nn(-c3ccccc3)cc2Cn2cncn2)cc1 | inactive |  | 50 µg/mL (≈ 117 µM)
O=C(NCCn1ccnc1)c1cn(-c2ccccc2)nc1-c1ccc(Cl)cc1 | inactive |  | > 100 µg/mL
